Results pooled from the literature.
Each line is one published result; the experiments were not run side by side.
Target: RAF proto-oncogene serine/threonine-protein kinase (RAF1, Homo sapiens, UniProt P04049)

For `Cc1cc(O)c(-c2ccc([C@@H](C)CN(C)C)cc2)c2c1[nH]c(=O)c1sccc12`, the inhibition was 7.07% (enzyme activity, inhibitor; 0.1 µM).
With `C#Cc1cc(-c2cc(Nc3nc(N[C@@H](C)c4ccc(F)cn4)ncc3Cl)n[nH]2)ccc1C=O` the inhibition was 13.8% (enzyme activity, inhibitor; 0.2 µM).
For `CO[C@@H]1[C@H](N(C)C(=O)c2ccccc2)C[C@H]2O[C@]1(C)n1c3ccccc3c3c4c(c5c6ccccc6n2c5c31)C(=O)NC4`, the inhibition was 0% (enzyme activity, inhibitor; 1 µM).
The remaining signal of `C#Cc1cnc(Nc2ccnc(CO)c2)nc1Nc1ccccc1S(C)(=O)=NC#N` (stereo not shown) is reported as 85% (cell-free assay; 1 µM).
With `C=CC(=O)N1CCC([C@@H]2CCNc3c(C(N)=O)c(-c4ccc(Oc5ccccc5)cc4)nn32)CC1` the inhibition was 0% (enzyme activity, inhibitor; 1 µM).
The remaining binding of `COc1ccc2[nH]c3c4[nH]c5ccc(OC)cc5c4c4c(c3c2c1)C(=O)NC4=O` is reported as 100% (binding, competition with immobilised ligand; 1 µM).
The remaining binding of `CCCCC(=O)Nc1ccc(-c2ccc3ncn(CCC)c(=O)c3c2)cn1` is reported as 80% (binding, competition with immobilised ligand; 0.5 µM).
`N#Cc1ccc(NC(=O)Nc2ccccc2)cc1` has a remaining binding of 98% (cell-free assay, competition with immobilised ligand; 25 µM).
`Cc1ccc(NC(=O)c2ccnc(C(F)(F)F)c2)cc1-c1cc(OCCO)nc(N2CCOCC2)c1` gave a remaining binding of 1.2% (binding, competition with immobilised ligand; 1 µM).
`COc1ccc2oc(-c3ccc4nc(N)oc4c3)c/c(=N\c3ccccc3NC(=O)CCN)c2c1` gave a remaining binding of 104% (binding; 1 µM).
